Assay results: ChEMBL document CHEMBL1140055, “Mixed-lineage kinase 1 and mixed-lineage kinase 3 subtype-selective dihydronaphthyl[3,4-a]pyrrolo[3,4-c]carbazole-5-ones: optimization, mixed-lineage kinase 1 crystallography, and oral in vivo activity in 1-methyl-4-phenyltetrahydropyridine models” (J Med Chem, 2008)
Active and inactive are the calls of the source. No cut-off for these calls is given here.

Assays:
[1] = target: T1, Mitogen-activated protein kinase kinase kinase 9 (Homo sapiens, UniProt P80192); assay: Inhibition of GST-fused human MLK1 at 1 uM
In short: (§1)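 Baculovirus-expressed GST fusions of human MLK1 or MLK3 kinase domain (50 ng MLK1, 100 ng MLK3), myelin basic protein substrate at 500 µg/mL.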
Target sequence in this assay (P80192 whole entry, looked up, the tested form may be a part): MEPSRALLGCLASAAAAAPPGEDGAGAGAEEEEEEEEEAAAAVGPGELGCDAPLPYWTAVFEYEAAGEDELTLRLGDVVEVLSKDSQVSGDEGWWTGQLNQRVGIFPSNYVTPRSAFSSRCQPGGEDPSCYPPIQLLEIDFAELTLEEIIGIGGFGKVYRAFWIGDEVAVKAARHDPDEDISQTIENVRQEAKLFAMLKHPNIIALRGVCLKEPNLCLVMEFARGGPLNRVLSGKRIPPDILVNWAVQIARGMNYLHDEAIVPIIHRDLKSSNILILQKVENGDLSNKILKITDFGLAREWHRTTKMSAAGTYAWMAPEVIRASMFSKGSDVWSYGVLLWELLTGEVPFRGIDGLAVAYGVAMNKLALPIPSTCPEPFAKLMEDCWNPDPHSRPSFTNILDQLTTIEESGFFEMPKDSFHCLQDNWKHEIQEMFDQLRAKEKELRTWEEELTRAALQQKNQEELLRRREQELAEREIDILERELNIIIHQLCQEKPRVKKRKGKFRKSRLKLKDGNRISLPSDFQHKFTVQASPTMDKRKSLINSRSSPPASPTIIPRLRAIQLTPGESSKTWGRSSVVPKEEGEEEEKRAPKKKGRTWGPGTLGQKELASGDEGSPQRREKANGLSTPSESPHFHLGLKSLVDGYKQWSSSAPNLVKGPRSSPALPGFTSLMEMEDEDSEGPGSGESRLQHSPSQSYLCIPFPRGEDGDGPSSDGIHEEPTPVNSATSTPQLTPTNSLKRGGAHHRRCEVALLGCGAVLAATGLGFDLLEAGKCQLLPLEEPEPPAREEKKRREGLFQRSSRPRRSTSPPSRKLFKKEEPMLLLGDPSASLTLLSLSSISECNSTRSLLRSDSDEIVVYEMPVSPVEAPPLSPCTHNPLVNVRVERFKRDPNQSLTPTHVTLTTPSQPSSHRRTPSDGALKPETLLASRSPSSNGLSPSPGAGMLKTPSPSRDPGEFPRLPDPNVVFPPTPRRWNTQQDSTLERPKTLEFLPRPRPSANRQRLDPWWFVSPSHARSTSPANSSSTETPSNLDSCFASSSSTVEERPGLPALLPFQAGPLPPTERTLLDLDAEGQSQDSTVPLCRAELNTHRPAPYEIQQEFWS

[2] = target: T2, Mitogen-activated protein kinase kinase kinase 11 (Homo sapiens, UniProt Q16584); assay: Inhibition of GST-fused human MLK3 at 1 uM; in short: as §1
[3] = target: T1, Mitogen-activated protein kinase kinase kinase 9; assay: Inhibition of GST-fused human MLK1
In short: (§2)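 GST fusions of human MLK kinase domains from baculovirus (50 ng MLK1_KD, 150 ng MLK2_KD/LZ, 100 ng MLK3_KD), substrate 500 µg/mL myelin basic protein. Buffer 20 mM Hepes pH 7.2, 5 mM EGTA, 15 mM MgCl2, 1 mM DTT, 25 mM β-glycerophosphate, 0.1% BSA, 2% DMSO.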
Target sequence in this assay (P80192 whole entry, the tested form may be a part): as the sequence (P80192 whole entry, looked up, the tested form may be a part) above

[4] = target: T2, Mitogen-activated protein kinase kinase kinase 11; assay: Inhibition of GST-fused human MLK3; in short: as §2
Target sequence in this assay (Q16584 whole entry, the tested form may be a part): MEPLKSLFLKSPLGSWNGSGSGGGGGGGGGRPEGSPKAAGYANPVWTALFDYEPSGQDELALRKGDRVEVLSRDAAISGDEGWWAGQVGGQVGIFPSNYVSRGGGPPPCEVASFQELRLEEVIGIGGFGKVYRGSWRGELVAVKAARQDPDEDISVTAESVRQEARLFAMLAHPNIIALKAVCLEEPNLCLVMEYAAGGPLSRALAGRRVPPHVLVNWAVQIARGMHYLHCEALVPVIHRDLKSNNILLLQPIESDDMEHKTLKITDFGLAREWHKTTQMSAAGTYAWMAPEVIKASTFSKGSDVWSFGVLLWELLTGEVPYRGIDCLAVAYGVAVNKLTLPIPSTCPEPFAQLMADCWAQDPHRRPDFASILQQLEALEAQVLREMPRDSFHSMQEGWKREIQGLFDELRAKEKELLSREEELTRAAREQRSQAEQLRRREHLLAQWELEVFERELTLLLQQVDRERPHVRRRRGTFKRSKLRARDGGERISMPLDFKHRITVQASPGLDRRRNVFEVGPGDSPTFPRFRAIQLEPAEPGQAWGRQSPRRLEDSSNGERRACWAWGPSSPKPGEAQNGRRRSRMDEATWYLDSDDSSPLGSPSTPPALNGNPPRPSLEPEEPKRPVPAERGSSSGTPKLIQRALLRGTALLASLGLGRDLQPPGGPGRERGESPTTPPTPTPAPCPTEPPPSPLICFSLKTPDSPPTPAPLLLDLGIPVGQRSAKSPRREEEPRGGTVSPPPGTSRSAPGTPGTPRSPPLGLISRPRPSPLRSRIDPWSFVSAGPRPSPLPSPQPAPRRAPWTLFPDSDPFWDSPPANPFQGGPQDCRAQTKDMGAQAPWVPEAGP

[5] = target: Fibroblast growth factor receptor 1 (Homo sapiens, UniProt P11362); assay: Inhibition of human FGFR1 expressed in baculovirus insect cell system
[6] = target: Mitogen-activated protein kinase 14 (Homo sapiens, UniProt Q16539); assay: Inhibition of human P38alpha expressed in baculovirus insect cell system
[7] = Inhibition of human IRK expressed in baculovirus insect cell system
[8] = target: Cyclin-dependent kinase; assay: Inhibition of human CDK expressed in baculovirus insect cell system
[9] = target: Serine/threonine-protein kinase Chk1/2 (Homo sapiens, UniProt O96017+O14757); assay: Inhibition of human CHK1/2 expressed in baculovirus insect cell system
[10] = target: Tyrosine-protein kinase Lck (Homo sapiens, UniProt P06239); assay: Inhibition of human Lck expressed in baculovirus insect cell system
[11] = target: Tyrosine-protein kinase Fyn (Homo sapiens, UniProt P06241); assay: Inhibition of human Fyn kinase expressed in baculovirus insect cell system
[12] = Half life in Sprague-Dawley rat at 2 mg/kg, iv; type: ADME, organism-based; set-up: dose 2 mg/kg, route intravenous; settings: in vivo
In short: (§3)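 Rat PK: iv dose into lateral tail vein in 3% DMSO/30% solutol/67% PBS; oral gavage in 50% Tween 80/40% propylene carbonate/10% propylene glycol, rats fasted overnight before oral dosing. Serial tail-vein blood at seven times over 6 h into heparinized tubes. Plasma protein-precipitated with acetonitrile, analysed with internal standard by LC-MS/MS. Bioavailability from iv versus po AUCs.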

[13] = AUC in Sprague-Dawley rat at 2 mg/kg, iv; type: ADME, organism-based; set-up: dose 2 mg/kg, route intravenous; settings: plasma
In short: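 Single intravenous dose into the lateral tail vein in 3% DMSO, 30% solutol and 67% phosphate-buffered saline. Serial heparinized blood samples were taken from the lateral tail vein at seven times over 6 h. Plasma was separated by centrifugation, deproteinized with acetonitrile and analysed for drug against an internal standard by LC-MS/MS.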

[14] = Volume of distribution in Sprague-Dawley rat at 2 mg/kg, iv; type: ADME, organism-based; set-up: dose 2 mg/kg, route intravenous; settings: in vivo; in short: as §3
[15] = Clearance in Sprague-Dawley rat at 2 mg/kg, iv; type: ADME, organism-based; set-up: dose 2 mg/kg, route intravenous; settings: in vivo; in short: as §3
[16] = AUC in Sprague-Dawley rat at 4 mg/kg, po; type: ADME, organism-based; set-up: dose 4 mg/kg, route oral; settings: plasma
In short: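 Rats were fasted overnight, then dosed by oral gavage in 50% Tween 80, 40% propylene carbonate and 10% propylene glycol. Serial heparinized blood samples were taken from the lateral tail vein at seven times over 6 h. Plasma was deproteinized with acetonitrile and analysed for drug against an internal standard by LC-MS/MS.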

[17] = Cmax in Sprague-Dawley rat at 4 mg/kg, po; type: ADME, organism-based; set-up: dose 4 mg/kg, route oral; settings: in vivo
[18] = Half life in Sprague-Dawley rat at 4 mg/kg, po; type: ADME, organism-based; set-up: dose 4 mg/kg, route oral; settings: in vivo
[19] = Oral bioavailability in Sprague-Dawley rat at 4 mg/kg; type: ADME, organism-based; settings: in vivo; in short: as §3
[20] = Metabolic stability in rat liver S9 fraction after 2 hrs in presence of NADPH; type: ADME, subcellular; settings: read-out: Stability
In short: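 Incubated 2 h in rat liver S9 preparation with NADPH; percent parent remaining reported.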

[21] = test system: SH-SY5Y; assay: Neuroprotective activity against human SH-SY5Y cells assessed as inhibition of MPP+-induced cell death; type: functional, cell-based
[22] = test system: Mus musculus; assay: Inhibition of MPTP-induced increase in pMKK4 levels in mouse at 6.7 mg/kg, po administered 2 hrs before MPTP challenge followed by 40 mg/kg, sc 2 hrs after MPTP challenge; type: functional
In short: (§4)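 Mice dosed orally at 6.7 mg/kg 2 h before and 2 h after MPTP (40 mg/kg sc). Substantia nigra dissected 2 h after second dose; pMKK4 measured by immunoblot against treated and control groups. Plasma drug levels taken 2 h after dosing (4 h post-MPTP).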

[23] = Plasma concentration in mouse at 6.7 mg/kg, po administered 2 hrs before MPTP challenge followed by 40 mg/kg, sc 2 hrs after MPTP challenge; type: ADME, organism-based; settings: other: po followed by sc; in short: as §4
[24] = test system: Mus musculus; assay: Neuroprotective activity against MPTP-induced loss of striatal dopamine markers in mouse at 2 mg/kg, po administered once daily; type: functional, organism-based; set-up: dose 2 mg/kg
In short: (§5)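 Mouse MPTP neurotoxicity: low dose 20 mg/kg sc, assessing striatal DA terminals by GBR-12935 binding; high dose 40 mg/kg sc, assessing striatal DA markers and substantia nigra cell bodies by TH immunoreactivity. Test compounds given orally, q.d. or b.i.d.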

[25] = test system: Mus musculus; assay: Neuroprotective activity against MPTP-induced loss of substantia nigra dopamine cell bodies in mouse at 2 mg/kg, po administered once daily; type: functional, organism-based; set-up: dose 2 mg/kg; in short: as §5
[26] = target: Platelet-derived growth factor receptor beta (Homo sapiens, UniProt P09619); assay: Inhibition of human PDGFRbeta expressed in baculovirus insect cell system
[27] = target: T1, Mitogen-activated protein kinase kinase kinase 9; assay: Inhibition of GST-fused human MLK1 expressed in CHO cells assessed as MKK4 phosphorylation; type: cell-based
In short: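 CHO cells transfected with MLK1 plus dominant-negative MKK4 cDNA; phospho-MKK4 quantified by ELISA; IC50 derived.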
Target sequence in this assay (P80192 whole entry, the tested form may be a part): as the sequence (P80192 whole entry, looked up, the tested form may be a part) above

[28] = target: Mitogen-activated protein kinase kinase kinase 10 (Homo sapiens, UniProt Q02779); assay: Inhibition of human MLK2 expressed in baculovirus insect cell system
In short: as §2, with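 “DMSO. […] 15 min at 37 °C, TCA precipitation, scintillation counting. IC50 by variable-slope sigmoidal fit, average of duplicates within 20%.” for “DMSO.”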

[29] = target: High affinity nerve growth factor receptor (Homo sapiens, UniProt P04629); assay: Inhibition of human TrkA expressed in baculovirus insect cell system
[30] = target: c-Jun N-terminal kinase, JNK (Homo sapiens, UniProt P45983+P53779+P45984); assay: Inhibition of human JNK expressed in baculovirus insect cell system
[31] = target: T3, Dual specificity mitogen-activated protein kinase kinase 4 (Homo sapiens, UniProt P45985); assay: Inhibition of human MKK4/7 expressed in baculovirus insect cell system
T3 sequence (P45985 whole entry): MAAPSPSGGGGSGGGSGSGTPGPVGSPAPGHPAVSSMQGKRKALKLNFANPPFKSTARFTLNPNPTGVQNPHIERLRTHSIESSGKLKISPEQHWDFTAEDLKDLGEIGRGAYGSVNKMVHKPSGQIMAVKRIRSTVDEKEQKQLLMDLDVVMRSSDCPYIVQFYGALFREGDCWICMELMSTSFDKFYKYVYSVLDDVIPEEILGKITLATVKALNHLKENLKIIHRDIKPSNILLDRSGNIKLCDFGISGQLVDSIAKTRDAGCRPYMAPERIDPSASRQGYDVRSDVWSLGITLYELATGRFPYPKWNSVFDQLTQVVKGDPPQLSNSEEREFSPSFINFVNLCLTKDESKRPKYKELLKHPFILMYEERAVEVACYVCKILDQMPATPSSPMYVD

[32] = target: Protein kinase C (PKC); assay: Inhibition of human PKC expressed in baculovirus insect cell system
[33] = target: Vascular endothelial growth factor receptor 1 (Homo sapiens, UniProt P17948); assay: Inhibition of human VEGFR1 expressed in baculovirus insect cell system
[34] = target: Vascular endothelial growth factor receptor 2 (Homo sapiens, UniProt P35968); assay: Inhibition of human VEGFR2 expressed in baculovirus insect cell system
[35] = target: Vascular endothelial growth factor receptor 3 (Homo sapiens, UniProt P35916); assay: Inhibition of human VEGFR3 expressed in baculovirus insect cell system
[36] = test system: Mus musculus; assay: Inhibition of MPTP-induced increase in pMKK4 levels in mouse at 1 mg/kg, sc administered 2 hrs before MPTP challenge followed by 10 mg/kg, sc 2 hrs after MPTP challenge

Vascular endothelial growth factor receptor 2, sequence (P35968 whole entry): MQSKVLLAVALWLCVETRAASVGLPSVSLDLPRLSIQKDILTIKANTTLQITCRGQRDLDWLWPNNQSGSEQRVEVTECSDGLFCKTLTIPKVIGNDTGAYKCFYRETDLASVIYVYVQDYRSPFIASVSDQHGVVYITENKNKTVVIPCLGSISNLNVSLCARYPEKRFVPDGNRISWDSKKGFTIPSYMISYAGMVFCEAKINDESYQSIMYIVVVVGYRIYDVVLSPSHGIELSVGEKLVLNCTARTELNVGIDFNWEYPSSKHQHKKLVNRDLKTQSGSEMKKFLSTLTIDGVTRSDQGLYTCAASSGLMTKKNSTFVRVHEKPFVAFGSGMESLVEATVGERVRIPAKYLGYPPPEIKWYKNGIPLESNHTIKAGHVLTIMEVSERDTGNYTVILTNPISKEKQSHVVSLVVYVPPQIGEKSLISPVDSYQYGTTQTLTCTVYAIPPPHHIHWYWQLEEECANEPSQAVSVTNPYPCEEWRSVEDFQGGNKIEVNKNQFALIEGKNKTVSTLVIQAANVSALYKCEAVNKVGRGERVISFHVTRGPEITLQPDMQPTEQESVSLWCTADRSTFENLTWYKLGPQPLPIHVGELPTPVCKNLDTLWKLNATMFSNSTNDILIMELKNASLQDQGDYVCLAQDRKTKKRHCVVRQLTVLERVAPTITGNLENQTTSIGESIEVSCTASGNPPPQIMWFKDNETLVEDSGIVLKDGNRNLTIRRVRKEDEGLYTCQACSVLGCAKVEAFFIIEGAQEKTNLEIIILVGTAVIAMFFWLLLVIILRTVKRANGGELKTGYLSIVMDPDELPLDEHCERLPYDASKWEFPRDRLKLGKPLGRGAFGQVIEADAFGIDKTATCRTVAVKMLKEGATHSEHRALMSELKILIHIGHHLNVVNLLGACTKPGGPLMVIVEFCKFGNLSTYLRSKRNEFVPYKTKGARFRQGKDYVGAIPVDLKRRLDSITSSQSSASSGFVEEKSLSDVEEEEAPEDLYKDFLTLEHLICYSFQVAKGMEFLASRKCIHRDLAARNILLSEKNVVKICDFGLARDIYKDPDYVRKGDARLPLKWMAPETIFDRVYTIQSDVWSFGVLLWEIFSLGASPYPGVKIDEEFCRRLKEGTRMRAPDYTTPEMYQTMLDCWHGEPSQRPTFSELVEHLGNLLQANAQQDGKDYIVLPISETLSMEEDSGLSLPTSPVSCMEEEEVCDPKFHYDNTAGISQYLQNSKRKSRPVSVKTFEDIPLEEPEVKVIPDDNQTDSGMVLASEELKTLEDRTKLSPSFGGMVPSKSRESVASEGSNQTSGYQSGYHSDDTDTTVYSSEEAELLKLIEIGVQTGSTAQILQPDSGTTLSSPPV
Vascular endothelial growth factor receptor 3, sequence (P35916 whole entry): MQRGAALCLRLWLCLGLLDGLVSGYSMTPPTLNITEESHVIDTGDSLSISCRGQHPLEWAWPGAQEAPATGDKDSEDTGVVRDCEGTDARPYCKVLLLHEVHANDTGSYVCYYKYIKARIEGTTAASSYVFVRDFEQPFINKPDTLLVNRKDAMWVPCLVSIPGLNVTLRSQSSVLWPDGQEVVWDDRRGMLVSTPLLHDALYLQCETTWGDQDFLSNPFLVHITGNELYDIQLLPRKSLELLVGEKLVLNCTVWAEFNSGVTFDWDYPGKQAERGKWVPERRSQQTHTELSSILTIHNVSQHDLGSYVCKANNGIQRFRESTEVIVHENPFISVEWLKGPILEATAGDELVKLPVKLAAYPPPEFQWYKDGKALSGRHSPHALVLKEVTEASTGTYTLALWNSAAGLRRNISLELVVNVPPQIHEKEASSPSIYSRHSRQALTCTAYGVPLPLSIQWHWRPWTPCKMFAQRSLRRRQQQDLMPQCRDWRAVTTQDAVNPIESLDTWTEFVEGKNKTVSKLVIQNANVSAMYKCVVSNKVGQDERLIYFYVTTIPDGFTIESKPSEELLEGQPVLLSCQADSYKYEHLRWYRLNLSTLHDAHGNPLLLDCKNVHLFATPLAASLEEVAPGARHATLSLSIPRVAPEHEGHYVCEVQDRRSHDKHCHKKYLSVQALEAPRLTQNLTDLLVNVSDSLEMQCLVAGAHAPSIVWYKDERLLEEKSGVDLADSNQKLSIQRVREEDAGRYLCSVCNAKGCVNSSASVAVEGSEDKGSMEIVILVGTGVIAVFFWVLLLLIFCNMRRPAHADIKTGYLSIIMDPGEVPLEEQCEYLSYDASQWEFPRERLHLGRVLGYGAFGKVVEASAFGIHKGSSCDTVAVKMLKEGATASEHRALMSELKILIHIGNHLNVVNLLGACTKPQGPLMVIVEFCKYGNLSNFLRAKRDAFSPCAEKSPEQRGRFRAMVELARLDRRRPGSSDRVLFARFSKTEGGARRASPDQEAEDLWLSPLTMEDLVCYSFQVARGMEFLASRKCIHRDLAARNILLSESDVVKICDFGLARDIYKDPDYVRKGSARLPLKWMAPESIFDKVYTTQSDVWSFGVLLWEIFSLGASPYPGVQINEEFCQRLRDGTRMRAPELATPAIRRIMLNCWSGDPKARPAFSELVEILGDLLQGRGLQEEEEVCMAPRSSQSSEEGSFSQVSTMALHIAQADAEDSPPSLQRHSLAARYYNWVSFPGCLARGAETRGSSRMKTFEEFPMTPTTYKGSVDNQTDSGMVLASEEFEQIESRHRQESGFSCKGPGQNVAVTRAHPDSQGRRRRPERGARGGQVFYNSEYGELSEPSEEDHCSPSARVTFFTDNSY
Mitogen-activated protein kinase 14, sequence (Q16539 whole entry): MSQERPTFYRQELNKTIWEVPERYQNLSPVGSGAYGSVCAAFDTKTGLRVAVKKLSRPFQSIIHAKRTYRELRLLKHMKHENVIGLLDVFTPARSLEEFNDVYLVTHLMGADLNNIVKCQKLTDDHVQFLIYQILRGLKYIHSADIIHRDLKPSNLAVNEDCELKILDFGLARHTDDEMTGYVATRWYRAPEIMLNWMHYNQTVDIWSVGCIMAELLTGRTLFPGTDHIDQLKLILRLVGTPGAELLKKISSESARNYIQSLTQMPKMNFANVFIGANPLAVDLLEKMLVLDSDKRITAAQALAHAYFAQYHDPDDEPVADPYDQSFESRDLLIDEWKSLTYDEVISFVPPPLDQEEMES

N#CCOc1ccc2c(c1)CCc1c-2c2c(c3c4ccccc4n(CCO)c13)CNC2=O
inhibition [1]: 30%
inhibition [2]: 8%

COc1ccc2c(c1)CCc1c-2c2c(c3c4ccccc4n(CCCO)c13)CNC2=O
IC50 [3]: 101 nM
IC50 [4]: 87 nM

COc1ccc2c(c1)CCc1c-2c2c(c3c4ccccc4n(CCO)c13)CNC2=O
IC50 [5]: > 10000 nM
IC50 [6]: > 10000 nM
IC50 [7]: > 10000 nM
IC50 [8]: > 10000 nM
IC50 [9]: > 10000 nM
IC50 [10]: 6400 nM
IC50 [11]: 3400 nM
half-life [12]: 0.6 h
AUC [13]: 1730 ng·h/mL
Vd [14]: 0.9 L/kg
clearance [15]: 19 mL/min/kg
AUC [16]: 1990 ng·h/mL
Cmax [17]: 572 ng/mL
half-life [18]: 1.4 h
bioavailability [19]: 57%
remaining at 2 h [20]: 44%
IC50 [21]: 32 nM
inhibition (INH) [22]: 68%
concentration at 2 h [23]: 250 nM
Activity [24]: Active
Activity [25]: Active
IC50 [26]: > 10000 nM
IC50 [27]: 127 nM
IC50 [28]: 1580 nM
IC50 [29]: 1270 nM
IC50 [30]: > 30000 nM
IC50 [31]: > 3000 nM
IC50 [32]: > 10000 nM
IC50 [33]: > 10000 nM
IC50 [34]: 4720 nM
IC50 [35]: > 10000 nM
IC50 [3]: 103 nM
IC50 [4]: 55 nM

CCSCc1ccc2c(c1)c1c3c(c4c5cc(CSCC)ccc5n5c4c1n2[C@H]1C[C@](O)(C(=O)OC)[C@]5(C)O1)CNC3=O [CEP-1347]
IC50 [21]: 5.3 nM
IC50 [27]: 72 nM
IC50 [33]: 209 nM
IC50 [34]: 43 nM
IC50 [35]: 39 nM
IC50 [4]: 64 nM
inhibition (INH) [36]: 45%
